Results as given in ChEMBL document CHEMBL1156237, “Antiviral activity of benzimidazole derivatives. II. Antiviral activity of 2-phenylbenzimidazole derivatives” (Bioorg Med Chem, 2010).
Activity calls are given as the source filed them. Unless noted, the calls are words filed in the database; no cut-off is given here.

How the values were obtained:
[1] = Cytotoxicity against human MT4 cells after 96 hrs by MTT assay; type: cell-based; conditions: MT4 cells
Summary of the method: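 Exponentially growing MT-4 cells at 1 × 10^5 cells/mL in RPMI-1640 with 10% FCS, exposed to serial compound dilutions at 37 °C, 5% CO2. Viability by MTT after 96 h; CC50 is the concentration reducing viability of mock-infected cells by 50%.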

[2] = Cytotoxicity against MDBK cells after 48 to 96 hrs by MTT assay; type: cell-based, Bos taurus; conditions: cattle, MDBK cells
Summary of the method: (§1)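 Cell seeding: MDBK at 6 × 10^5 cells/mL in MEM-E with 10% horse serum and 1 mM Na pyruvate; BHK at 1 × 10^6 cells/mL in MEM-E with 10% FBS. Serial compound dilutions, 37 °C, 5% CO2. Viability of mock-infected cells by MTT after 48–96 h; CC50 is the concentration reducing viability by 50%.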

[3] = Cytotoxicity against BHK cells after 48 to 96 hrs by MTT assay; type: cell-based, Mesocricetus auratus; conditions: hamster; summary of the method: as §1
[4] = Cytotoxicity against african green monkey Vero cells; type: cell-based; conditions: chlorocebus sabaeus
Summary of the method: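 Vero 76 monolayers exposed to serial compound dilutions, run in parallel on the same 24-well plates as the plaque-reduction assays. CC50 is the concentration reducing viability of mock-infected cells by 50%.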

[5] = test system: Human immunodeficiency virus 1; assay: Antiviral activity against HIV1 3B infected in human MT4 cells assessed as protection from virus-induced cytopathogenicity after 4 days by MTT method; type: functional, organism-based
Summary of the method: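 MT-4 cells, 1 × 10^4/well in RPMI with or without serial compound dilutions, infected with HIV-1 IIIB, 100 CCID50 (m.o.i. 0.01). Protection from virus-induced cytopathogenicity read by MTT.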

[6] = test system: Vesicular stomatitis virus; assay: Antiviral activity against VSV Indiana lab infected in african green monkey Vero cells after 2 days by plaque reduction assay; type: functional, organism-based
[7] = test system: Bovine viral diarrhea virus 1; assay: Antiviral activity against Bovine viral diarrhea virus NADL infected in MDBK cells assessed as protection from virus-induced cytopathogenicity after 3 to 4 days by MTT method; type: functional, organism-based, Bovine viral diarrhea virus 1-NADL; conditions: Bovine viral diarrhea virus isolates and strains, MDBK
Summary of the method: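 Cytopathogenicity protection assay. MDBK cells at 3 × 10^4/well, grown overnight to confluence. Infected with BVDV NADL at m.o.i. 0.01 in MEM-E with 0.5% inactivated FBS, 1 mM Na pyruvate and 1% kanamycin. Serial compound dilutions added after 1 h. After 3–4 days at 37 °C, viability read by MTT; EC50 is the concentration giving 50% protection.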

[8] = test system: Yellow fever virus; assay: Antiviral activity against Yellow fever virus 17D infected in BHK cells assessed as protection from virus-induced cytopathogenicity after 3 to 4 days by MTT method; type: functional, organism-based
[9] = test system: Coxsackievirus B2; assay: Antiviral activity against Human coxsackievirus B2 Ohio-1 infected in african green monkey Vero cells after 3 days by plaque reduction assay; type: functional, organism-based, Coxsackievirus B2 (strain Ohio-1); conditions: Enterovirus B, Vero, 72 h
Summary of the method: (§2)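 Plaque reduction assay. Vero 76 cells at 2 × 10^5/well, grown overnight to confluence in D-MEM with 10% FBS. Infected 2 h with 50–100 PFU/well, unadsorbed virus removed. Overlay of D-MEM with 1% inactivated FBS and 0.75% methylcellulose, with or without serial compound dilutions. Incubated at 37 °C for 3 days (HSV-1 KOS, CVB-2 Ohio-1) or 5 days (RSV A2). Fixed and stained with crystal violet in 50% ethanol; plaques counted; EC50 by linear regression.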

[10] = test system: Poliovirus 1; assay: Antiviral activity against Polio virus type1 Sabin strain Chat infected in african green monkey Vero cells after 2 days by plaque reduction assay; type: functional, organism-based, Human poliovirus 1 strain Sabin; conditions: Enterovirus C, 48 h
[11] = test system: Human alphaherpesvirus 1; assay: Antiviral activity against HSV1 KOS infected in african green monkey Vero cells after 3 days by plaque reduction assay; type: functional, organism-based; conditions: Human alphaherpesvirus 1, KOS, 72 h; summary of the method: as §2
[12] = test system: Respiratory syncytial virus; assay: Antiviral activity against RSV A2 infected in african green monkey Vero cells after 5 days by plaque reduction assay; type: functional, organism-based; summary of the method: as §2
[13] = test system: Vaccinia virus; assay: Antiviral activity against Vaccinia virus Elstree-Lister infected in african green monkey Vero cells after 3 days by plaque reduction assay; type: functional, organism-based; conditions: Orthopoxvirus vaccinia
[14] = test system: Mammalian orthoreovirus 1; assay: Antiviral activity against Reovirus 1 3651 infected in BHK21 cells assessed as protection from virus-induced cytopathogenicity after 3 to 4 days by MTT method; type: functional, organism-based; conditions: BHK-21

For Cn1c(-c2ccc(N)cc2)nc2cc(C(F)(F)F)ccc21, which CC50 at 96 h [1] is on record?
The CC50 at 96 h was 20 µM.

And the CC50 [2]?
The CC50 was 74 µM.

And the CC50 [3]?
Its CC50 is 85 µM.

And the CC50 [4]?
The CC50 was over 100 µM.

What about the Activity [5] of the same molecule?
Its Activity is “inactive”.

What about the Activity [6] of the same molecule?
The Activity was “inactive”.

What about the EC50 [7] of the same molecule?
The EC50 was 69 µM.

What about the EC50 [8] of the same molecule?
The EC50 was over 85 µM.

And the EC50 [9]?
Its EC50 is 14 µM.

And the EC50 [10]?
The EC50 was 20 µM.

And the EC50 [11]?
Its EC50 is over 100 µM.

What about the Activity [12] of the same molecule?
Its Activity is “inactive”.

What about the Activity [13] of the same molecule?
Its Activity is “inactive”.

And the Activity [14]?
The Activity was “inactive”.

With CN1CCN(CC(=O)Nc2ccc(-c3nc4cc(C(F)(F)F)ccc4n3C)cc2)CC1 as the molecule, how does the CC50 at 96 h [1] read?
Its CC50 at 96 h is 22 µM.

And the CC50 [2]?
The CC50 was 44 µM.

What about the CC50 [3] of the same molecule?
Its CC50 is 16 µM.

What about the CC50 [4] of the same molecule?
The CC50 was over 100 µM.

And the Activity [5]?
The Activity was “inactive”.

What about the Activity [6] of the same molecule?
The Activity was “inactive”.

What about the EC50 [7] of the same molecule?
Its EC50 is 15 µM.

What about the EC50 [8] of the same molecule?
The EC50 was 7 µM.

And the EC50 [9]?
The EC50 was 19 µM.

What about the EC50 [10] of the same molecule?
The EC50 was 41 µM.

And the EC50 [11]?
The EC50 was over 100 µM.

And the Activity [12]?
Its Activity is “inactive”.

And the Activity [13]?
The Activity was “inactive”.

And the Activity [14]?
The Activity was “inactive”.

With Cn1c(-c2ccc(NC(=O)CN3CCCCC3)cc2)nc2cc(C(F)(F)F)ccc21 as the molecule, how does the CC50 at 96 h [1] read?
The CC50 at 96 h was 9 µM.

What about the CC50 [2] of the same molecule?
Its CC50 is 100 µM.

What about the CC50 [3] of the same molecule?
The CC50 was over 100 µM.

What about the CC50 [4] of the same molecule?
The CC50 was over 100 µM.

And the Activity [5]?
The Activity was “inactive”.

What about the Activity [6] of the same molecule?
Its Activity is “inactive”.

And the EC50 [7]?
The EC50 was 6 µM.

And the EC50 [8]?
The EC50 was over 100 µM.

And the EC50 [9]?
Its EC50 is 32 µM.

What about the EC50 [10] of the same molecule?
Its EC50 is over 100 µM.

What about the EC50 [11] of the same molecule?
The EC50 was over 100 µM.

And the Activity [12]?
Its Activity is “inactive”.

What about the Activity [13] of the same molecule?
The Activity was “inactive”.

And the Activity [14]?
The Activity was “inactive”.

Which CC50 at 96 h [1] does the source give for CC(=O)Nc1ccc(-c2nc3cc(C(F)(F)F)ccc3n2C2CCCCC2)cc1 here?
The CC50 at 96 h was 24 µM.

And the CC50 [2]?
The CC50 was 17 µM.

What about the CC50 [3] of the same molecule?
Its CC50 is 15 µM.

What about the CC50 [4] of the same molecule?
Its CC50 is 30 µM.

What about the Activity [5] of the same molecule?
The Activity was “inactive”.

What about the Activity [6] of the same molecule?
The Activity was “inactive”.

And the EC50 [7]?
Its EC50 is over 17 µM.

What about the EC50 [8] of the same molecule?
Its EC50 is over 15 µM.

What about the EC50 [9] of the same molecule?
The EC50 was 9 µM.

And the EC50 [10]?
Its EC50 is over 30 µM.

What about the EC50 [11] of the same molecule?
Its EC50 is over 30 µM.

And the Activity [12]?
The Activity was “inactive”.

And the Activity [13]?
The Activity was “inactive”.

What about the Activity [14] of the same molecule?
The Activity was “inactive”.

For CCN(CC)CC(=O)Nc1ccc(-c2nc3cc(C(F)(F)F)ccc3n2C)cc1, which CC50 at 96 h [1] is on record?
Its CC50 at 96 h is 9 µM.

What about the CC50 [2] of the same molecule?
Its CC50 is 57 µM.

What about the CC50 [3] of the same molecule?
Its CC50 is 16 µM.

And the CC50 [4]?
Its CC50 is 90 µM.

And the Activity [5]?
Its Activity is “inactive”.

What about the Activity [6] of the same molecule?
The Activity was “inactive”.

And the EC50 [7]?
Its EC50 is 10 µM.

And the EC50 [8]?
The EC50 was 7 µM.

What about the EC50 [9] of the same molecule?
The EC50 was 21 µM.

What about the EC50 [10] of the same molecule?
The EC50 was 35 µM.

And the EC50 [11]?
The EC50 was over 90 µM.

What about the Activity [12] of the same molecule?
The Activity was “inactive”.

And the Activity [13]?
Its Activity is “inactive”.

And the Activity [14]?
Its Activity is “inactive”.

Which CC50 at 96 h [1] does the source give for O=C(CCl)Nc1ccc(-c2nc3cc(C(F)(F)F)ccc3n2C23CC4CC(CC(C4)C2)C3)cc1 here?
The CC50 at 96 h was 0.3 µM.

What about the CC50 [2] of the same molecule?
Its CC50 is 18 µM.

And the CC50 [3]?
The CC50 was 51 µM.

What about the CC50 [4] of the same molecule?
The CC50 was over 100 µM.

And the Activity [5]?
The Activity was “inactive”.

What about the Activity [6] of the same molecule?
The Activity was “inactive”.

And the EC50 [7]?
The EC50 was over 18 µM.

And the EC50 [8]?
Its EC50 is over 51 µM.

What about the EC50 [9] of the same molecule?
Its EC50 is over 100 µM.

What about the EC50 [10] of the same molecule?
Its EC50 is over 100 µM.

What about the EC50 [11] of the same molecule?
The EC50 was over 100 µM.

What about the Activity [12] of the same molecule?
Its Activity is “inactive”.

What about the Activity [13] of the same molecule?
Its Activity is “inactive”.

And the Activity [14]?
The Activity was “inactive”.

With CC(=O)Nc1ccc(-c2nc3cc(C(F)(F)F)ccc3n2C23CC4CC(CC(C4)C2)C3)cc1 as the molecule, how does the CC50 at 96 h [1] read?
Its CC50 at 96 h is 28 µM.

What about the CC50 [2] of the same molecule?
The CC50 was 82 µM.

And the CC50 [3]?
The CC50 was over 100 µM.

What about the CC50 [4] of the same molecule?
The CC50 was over 100 µM.

And the Activity [5]?
The Activity was “inactive”.

And the Activity [6]?
The Activity was “inactive”.

What about the EC50 [7] of the same molecule?
The EC50 was over 82 µM.

What about the EC50 [8] of the same molecule?
The EC50 was over 100 µM.

What about the EC50 [9] of the same molecule?
Its EC50 is over 100 µM.

And the EC50 [10]?
The EC50 was over 100 µM.

What about the EC50 [11] of the same molecule?
Its EC50 is over 100 µM.

What about the Activity [12] of the same molecule?
The Activity was “inactive”.

What about the Activity [13] of the same molecule?
The Activity was “inactive”.

And the Activity [14]?
The Activity was “inactive”.

Which CC50 at 96 h [1] does the source give for CCC(=O)Nc1ccc(-c2nc3cc(C(F)(F)F)ccc3n2C)cc1 here?
Its CC50 at 96 h is 8 µM.

And the CC50 [2]?
The CC50 was over 100 µM.

And the CC50 [3]?
The CC50 was over 100 µM.

And the CC50 [4]?
Its CC50 is over 100 µM.

And the Activity [5]?
The Activity was “inactive”.

And the Activity [6]?
The Activity was “inactive”.

And the EC50 [7]?
Its EC50 is over 100 µM.

What about the EC50 [8] of the same molecule?
The EC50 was over 100 µM.

And the EC50 [9]?
Its EC50 is over 100 µM.

And the EC50 [10]?
The EC50 was over 100 µM.

What about the EC50 [11] of the same molecule?
Its EC50 is over 100 µM.

And the Activity [12]?
The Activity was “inactive”.

What about the Activity [13] of the same molecule?
The Activity was “inactive”.

What about the Activity [14] of the same molecule?
Its Activity is “inactive”.
